Data on ten molecules can be found in ChEMBL document CHEMBL4266032, “Methylated Polycyclic Polyprenylated Acylphloroglucinol Derivatives from Hypericum ascyron” (2018).

The term inhibition denotes the drop in the measured response relative to a control, in per cent.

The test system of one assay is SK-N-SH. The assay is described as follows: Neuroprotective activity against glutamate-induced toxicity in human SK-N-SH cells assessed as cell viability at 10 uM pretreated for 4 hrs followed by glutamate challenge measured after 4 hrs by MTT assay (reference value: 67.7 +/- 1.1%). Format: functional. The following applies: read-out: Activity. (Tetrazolium assays rely on reduction of a dye to a coloured formazan, in cell work by metabolically active cells.)

The next assay has as its system HepG2. Nature of the assay: Hepatoprotective activity in human HepG2 cells assessed as inhibition of paracetamol-induced reduction in cell viability at 10 uM pretreated for 1 hr followed by paracetamol addition after 24 hrs by MTT assay relative to control. Format: functional. Summed up:
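HepG2 cells injured with paracetamol; test agents at 10 μM; viability read by MTT and given as % of normal, with protection expressed as % inhibition relative to the paracetamol-only control. Bicyclol at 10 μM served as positive control. Means ± SD, n = 3 (n = 6 for normal and control groups).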

With `CC(C)=CCC[C@]1(C)[C@@H](CC=C(C)C)C[C@@]2(C)C(=O)[C@]1(C(=O)c1ccccc1)C(=O)C1=C2O[C@@H](C(C)(C)O)C1`, the viability at 10 µM in the assay with SK-N-SH was found to be 82.9%.
For the molecule `CC(C)=CCC[C@]1(C)[C@@H](CC=C(C)C)C[C@@]2(C)C(=O)[C@]1(C(=O)c1ccccc1)C(=O)C1=C2O[C@H](C(C)(C)O)[C@@H]1O`, in the assay on HepG2, the inhibition at 10 µM worked out at 30.8%.
Turning to `CC(C)=CCC[C@]1(C)[C@@H](CC=C(C)C)C[C@]2(C)C(=O)C3=C(O[C@H](C(C)(C)O)[C@@H]3O)[C@@]1(C(=O)c1ccccc1)C2=O`, in the assay with SK-N-SH, the viability at 10 µM was 72.2%.
In the case of `CC(C)=CC[C@H]1C[C@]2(C)C(=O)C(C(=O)c3ccccc3)=C3O[C@H](C(C)(C)O)CC[C@@]1(C)[C@]3(CC=C(C)C)C2=O`, the inhibition at 10 µM in the assay with HepG2 is 42.9%.
As for `COC(=O)c1cc(OC)c2c(c1-c1c(CO)cc(OC)c3c1OCO3)OCO2` [BICYCLOL], in the assay with HepG2, the inhibition at 10 µM is 52.6%.
On to `CC(C)=CCC1=C2O[C@H](C(C)(C)O)CC[C@]3(C)[C@@H](CC=C(C)C)C[C@](C)(C1=O)C(=O)[C@]23C(=O)c1ccccc1`, for which, in the assay with HepG2, the inhibition at 10 µM came out at 37.2%.
Regarding `CC(C)=CCC[C@]1(C)[C@@H](CC=C(C)C)C[C@]2(C)C(=O)C3=C(O[C@H](C(C)(C)O)[C@H]3O)[C@@]1(C(=O)c1ccccc1)C2=O`, the viability at 10 µM with SK-N-SH turned out to be 78.2%. Moreover, the inhibition at 10 µM in the assay with HepG2 stood at 68.1%.
Consider `CC(C)=CCC[C@]1(C)[C@@H](CC=C(C)C)C[C@]2(C)C(=O)C3=C(O[C@@H](C(C)(C)O)[C@H]3O)[C@@]1(C(=O)c1ccccc1)C2=O`, for which the inhibition at 10 µM in the assay with HepG2 worked out at 71.4%.
For `Oc1ccc(/C=C/c2cc(O)cc(O)c2)cc1` [RESVERATROL], in the assay on SK-N-SH, the viability at 10 µM was found to be 82.5%.
Consider `CC(C)=CCC[C@]1(C)[C@@H](CC=C(C)C)C[C@]2(C)C(=O)C3=C(O[C@@H](C(C)(C)O)C3)[C@@]1(C(=O)c1ccccc1)C2=O`, for which the viability at 10 µM with SK-N-SH amounted to 71.8%.
